From ChEMBL document CHEMBL1156826, “Multifunctional antioxidants for the treatment of age-related diseases” (J Med Chem, 2010) come the findings set out here.

The source made the active and inactive calls. The calls are words filed in the database; no cut-off is given here.

Assay [1] can be described thus: Binding affinity to Fe(2+) ions assessed as percent parent peaks remaining by electrospray ionization mass spectrometry. More on the design: concentration or dose not given beside the values. Put shortly:
(§1)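 Metal ion stocks (1 mM in double-distilled water) were prepared from ammonium iron(II) sulfate, iron(III) nitrate, copper(I) chloride, copper(II) chloride, zinc chloride, magnesium chloride or calcium chloride. Each was mixed with compound at metal:compound ratios of 10:1, 1:1 and 1:10, keeping the final compound concentration at 50 μM.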

A short description of assay [2]: Binding affinity to Fe(3+) ions assessed as percent parent peaks remaining by electrospray ionization mass spectrometry. More on the design: concentration or dose not given beside the values. Put shortly: as §1
Assay [3] in a line: Binding affinity to Cu(1+) ions assessed as percent parent peaks remaining by electrospray ionization mass spectrometry. More on the design: concentration or dose not given beside the values. In a few lines:
as §1

Assay [4] can be described thus: Binding affinity to Cu(2+) ions assessed as percent parent peaks remaining by electrospray ionization mass spectrometry. More on the design: concentration or dose not given beside the values. Put shortly:
as §1

The nature of assay [5]: Binding affinity to Zn(2+) ions assessed as percent parent peaks remaining by electrospray ionization mass spectrometry. Also on record: concentration or dose not given beside the values. In a few lines:
as §1

Assay [6] in a line: Binding affinity to Ca(2+) ions assessed as percent parent peaks remaining by electrospray ionization mass spectrometry. Also on record: concentration or dose not given beside the values. In a few lines:
as §1

Assay [7] can be described thus: Binding affinity to Mg(2+) ions assessed as percent parent peaks remaining by electrospray ionization mass spectrometry. More on the design: concentration or dose not given beside the values. Put shortly:
as §1

The subject of assay [8] is SRA1. Put plainly: Cytoprotection in human SRA1 cells assessed as protection against H2O2-induced cell death after 2 hrs by MTS assay. Format: functional, cell-based. In a few lines: (§2)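 Cells are seeded at 1 × 10⁴ per well and pre-treated 1 hr in FBS-free medium with 100 μM compound, then given 1 mM H2O2, or 1 mM H2O2 plus 1 mM iron(II) chloride (Fenton), for 2 hr. After a PBS wash, MTS is added in blank medium for 1.5 hr at 37 °C and read at 490 nm. Results are normalized to cells without H2O2 (100%), mean ± SD of three experiments.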
For orientation: Formazan colour is commonly taken as a measure of viable cells.

Assay [9] deals with SRA1. Put plainly: Cytoprotection in human SRA1 cells assessed as protection against Fenton's reagent-induced cell death after 2 hrs by MTS assay. Format: functional, cell-based. In a few lines: as §2
Assay [10] has as its system ARPE-19. Put plainly: Cytoprotection in human ARPE19 cells assessed as protection against Fenton's reagent-induced cell death after 2 hrs by MTS assay. The class given is functional, cell-based. In a few lines:
as §2

Assay [11] has as its system HAh. The assay is described as follows: Cytoprotection in human HAh cells assessed as protection against Fenton's reagent-induced cell death after 2 hrs by MTS assay. Format: functional, cell-based. In a few lines: as §2
Assay [12] concerns SRA1. Put plainly: Antioxidant activity in human SRA1 cells assessed as inhibition of H2O2-induced reduction of cellular glutathione level after 2 hrs by DTNB method. Format: functional, cell-based. In a few lines: (§3)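 Cells are pre-incubated 1 hr in FBS-free medium with 100 μM compound, then given 1 mM H2O2, or 1 mM H2O2 plus 1 mM iron(II) chloride (Fenton), for 2 hr. Cells are washed with PBS, scraped and homogenized; supernatant protein is measured by Bradford. Homogenate is deproteinized with 20% TCA, and GSH is read at 412 nm (DTNB). Values are nmol GSH/mg protein, normalized to unexposed cells (100%), in triplicate.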

In assay [13] the test system is SRA1. Put plainly: Antioxidant activity in human SRA1 cells assessed as inhibition of Fenton's reagent-induced reduction of cellular glutathione level after 2 hrs by DTNB method. Format: functional, cell-based. Put shortly:
as §3

For assay [14], the system named is ARPE-19. The assay is described as follows: Antioxidant activity in human […] cells assessed as inhibition of Fenton's reagent-induced reduction of cellular glutathione level after 2 hrs by DTNB method. The class given is functional, cell-based. Put shortly: as §3
Assay [15] concerns HAh. Put plainly: Antioxidant activity in human HAh cells assessed as inhibition of Fenton's reagent-induced reduction of cellular glutathione level after 2 hrs by DTNB method. The class given is functional, cell-based. In a few lines:
as §3

For the compound `COc1nc(N2C(=O)CN(S(=O)(=O)N(C)C)CC2=O)nc(OC)c1O`, the Activity in assay [1] stood at 7.5%; in assay [2], 8.2%; in assay [3], 4%; in assay [4], 3.6%; in [5], 14.6%; in assay [6] it was 100%. In assay [7], the Activity stood at 100%. Besides, the result in assay [8], in assay [9], in assay [10], in [11], in [12] and in assay [13] was Active. Besides, the result in assay [14] and in [15] was Active.
On to `CN(C)S(=O)(=O)N1CC(=O)N(c2ncc(O)cn2)C(=O)C1`, for which the Activity in assay [1] is 6.9%; in assay [2] it was 8.2%; in assay [3], 4.2%; in assay [4] it was 3%; in [5], 12.7%; in assay [6], 100%. Moreover, the Activity in assay [7] was 100%. Also, the outcome in assay [8], in [9], in assay [10], in assay [11], in assay [12] and in assay [13] was Active. In addition, the outcome in assay [14] and in assay [15] was Active.
As for `CN(C)S(=O)(=O)N1CC(=O)N(c2ncccn2)C(=O)C1`, the Activity was found to be 8.1% in [1]; 10% in assay [2]; 3.6% in assay [3]; 4.4% in assay [4]; 15.3% in [5]; 100% in [6]. The Activity in [7] stood at 100%. The result in assay [8] and in assay [12] was inactive. Moreover, the outcome in [10], in assay [11], in assay [13], in assay [14] and in assay [15] was Active.
As to `COc1cc(OC)nc(N2C(=O)CN(S(=O)(=O)N(C)C)CC2=O)n1`, the Activity in [1] came to 7.3%; in assay [2], 7.6%; in [3], 4.1%; in assay [4], 3.4%; in assay [5], 13.8%; in assay [6], 100%. Also, the Activity in [7] came to 100%. Moreover, the result in assay [8] and in assay [12] was inactive. Besides, the outcome in assay [10], in [11], in assay [13], in assay [14] and in [15] was Active.
Take `Cc1c(C)c2c(c(C)c1O)CCC(C)(C(=O)O)O2` (stereo unspecified): the result in [8] and in assay [15] was Active.
Regarding `COc1nc(N2CCN(S(=O)(=O)N(C)C)CC2)nc(OC)c1O`, the Activity in assay [1], in assay [2], in assay [3], in assay [4], in assay [5] and in assay [6] was 100% in each case. In [7], the Activity is 100%. The outcome in assay [8], in [9], in [10], in [11], in assay [12] and in assay [14] was Active. Also, the result in assay [15] was Active.
For the compound `CN(C)S(=O)(=O)N1CCN(c2ncc(O)cn2)CC1`, the Activity in assay [1], in [2], in [3], in assay [4], in assay [5] and in [6] was 100% throughout. The Activity in [7] was 100%. Further, the result in assay [8], in assay [9], in assay [10], in [11], in assay [12] and in assay [14] was Active. Also, in assay [15], the outcome was Active.
On to `CN(C)S(=O)(=O)N1CCN(c2ncccn2)CC1`, for which the Activity in assay [1], in assay [2], in [3], in assay [4], in assay [5] and in assay [6] was 100% throughout. Further, the Activity in [7] was found to be 100%. The result in [8] and in [12] was inactive.
Regarding `COc1cc(OC)nc(N2CCN(S(=O)(=O)N(C)C)CC2)n1`, the Activity in assay [1], in assay [2], in [3], in assay [4], in assay [5] and in [6] was 100% each time. In assay [7], the Activity came out at 100%. Moreover, the outcome in assay [8] and in assay [12] was inactive.
